Series [1] concerns the target T1, Prostaglandin E2 receptor EP3 subtype (Homo sapiens, UniProt P43115).
T1 sequence (P43115 whole entry): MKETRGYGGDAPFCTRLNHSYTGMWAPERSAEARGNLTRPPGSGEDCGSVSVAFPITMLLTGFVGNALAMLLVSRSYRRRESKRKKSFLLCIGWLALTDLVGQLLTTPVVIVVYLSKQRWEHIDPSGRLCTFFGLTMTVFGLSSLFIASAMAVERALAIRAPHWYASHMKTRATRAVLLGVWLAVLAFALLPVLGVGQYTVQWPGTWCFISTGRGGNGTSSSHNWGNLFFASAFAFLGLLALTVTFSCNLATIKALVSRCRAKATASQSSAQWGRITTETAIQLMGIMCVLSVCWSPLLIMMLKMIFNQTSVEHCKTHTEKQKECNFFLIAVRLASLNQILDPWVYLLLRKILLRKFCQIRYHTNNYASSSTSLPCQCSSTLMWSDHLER
Put plainly: Partial displacement of [3H]PGE2 from human EP3 receptor in presence of 10% human serum. (Loss of bound radioactivity is the signal in a displacement assay; it reports binding, not function.)

Series [2] deals with T1, Prostaglandin E2 receptor EP3 subtype. Put plainly: Displacement of [3H]PGE2 from human EP3 receptor in buffer.
Series [3] can be described thus: assessed as parent compound remaining after 30 mins. Conditions: read-out: Stability.
Series [4] addresses T1, Prostaglandin E2 receptor EP3 subtype. The experiment in a line: Displacement of [3H]PGE2 from human EP3 receptor in presence of 10% human serum.
Another series deals with Cytochrome P450 2D6 (Homo sapiens, UniProt P10635). The experiment in a line: Inhibition of human CYP2D6. Format: ADME.
For series [5], the target named is Prostaglandin F2-alpha receptor (Homo sapiens, UniProt P43088). The experiment in a line: Binding affinity to human FP receptor by radioligand displacement assay. In a few lines: (§1)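 Radioligand displacement assays on a human prostanoid receptor panel (EP2, EP4, FP, IP). IC50 values reported in µM.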
Series [6] can be described thus: Metabolic stability in mouse liver microsomes assessed as parent compound remaining after 30 mins. Format: ADME, Microsome. The settings on record: read-out: Stability. In outline:
(§2)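 Compounds incubated with liver microsomes from human, rat, mouse, dog or monkey. Read-out is percent parent compound remaining at 30 min of incubation.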
On the technique in general: Liver microsomes are vesicles of endoplasmic reticulum, rich in cytochrome P450 enzymes.

The nature of series [7]: Metabolic stability in rat liver microsomes assessed as parent compound remaining after 30 mins. Type of series: ADME, Microsome. Conditions: read-out: Stability. In a few lines: as §2
The species entered for a further series is Rattus norvegicus. Put plainly: Antithrombotic activity in rat assessed as platelet aggregation. Type of series: functional. In outline:
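Functional EP3 antagonism measured in a rat platelet aggregation assay. Values reported as EC50 in nM.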

The target of series [8] is T2, Cytochrome P450 3A4 (Homo sapiens, UniProt P08684). Put plainly: Inhibition of human CYP3A4 using 7-benzyloxy-4-trifluoromethylcoumarin as substrate. Format: ADME. In a few lines:
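Inhibition of human CYP3A4 with 7-benzyloxy-4-trifluoromethylcoumarin (BFC) as substrate. Values given as IC50.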

The target of series [9] is Prostaglandin E2 receptor EP4 subtype (Homo sapiens, UniProt P35408). The experiment in a line: Binding affinity to human EP4 receptor by radioligand displacement assay. In a few lines:
as §1

In another series the target is T3, Cytochrome P450 1A2 (Homo sapiens, UniProt P05177).
T3 sequence (P05177 whole entry): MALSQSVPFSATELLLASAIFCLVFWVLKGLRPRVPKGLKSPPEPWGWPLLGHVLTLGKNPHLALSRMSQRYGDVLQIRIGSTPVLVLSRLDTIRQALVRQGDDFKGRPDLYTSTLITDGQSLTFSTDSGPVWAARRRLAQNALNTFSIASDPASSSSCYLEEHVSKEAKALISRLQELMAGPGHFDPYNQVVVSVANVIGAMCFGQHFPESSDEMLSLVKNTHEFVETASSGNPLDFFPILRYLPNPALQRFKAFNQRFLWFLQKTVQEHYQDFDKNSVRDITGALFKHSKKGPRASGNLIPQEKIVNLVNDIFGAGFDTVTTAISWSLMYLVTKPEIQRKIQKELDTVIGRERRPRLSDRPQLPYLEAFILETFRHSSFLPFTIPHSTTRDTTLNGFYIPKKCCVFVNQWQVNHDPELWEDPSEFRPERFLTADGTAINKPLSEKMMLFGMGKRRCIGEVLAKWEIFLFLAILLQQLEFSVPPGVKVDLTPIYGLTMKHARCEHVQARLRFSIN
The experiment in a line: Inhibition of human CYP1A2. Format: ADME.

The target of series [10] is Prostaglandin E2 receptor EP2 subtype (Homo sapiens, UniProt P43116). The experiment in a line: Binding affinity to human EP2 receptor by radioligand displacement assay. In a few lines:
as §1

The nature of series [11]: Metabolic stability in human liver microsomes assessed as parent compound remaining after 30 mins. Type of series: ADME, Microsome. The settings on record: read-out: Stability. In a few lines: as §2
Another series addresses Cytochrome P450 2C9 (Homo sapiens, UniProt P11712). The experiment in a line: Inhibition of human CYP2C9. Type of series: ADME.
Another series concerns the target Prostacyclin receptor (Homo sapiens, UniProt P43119). The experiment in a line: Binding affinity to human IP receptor by radioligand displacement assay. In outline:
as §1

In series [12] the target is T2, Cytochrome P450 3A4. The experiment in a line: Inhibition of human CYP3A4 using dibenzylfluorescein as substrate. Type of series: ADME. In a few lines: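 Inhibition of human CYP3A4 with dibenzylfluorescein (DBF) as substrate. Values given as IC50.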
Series [13] in a line: Half life in rat at 6 mg/kg, iv. Format: ADME, organism-based. Further details: dose 6 mg/kg, route intravenous. Conditions: in vivo. In a few lines:
(§3)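 Single iv dose of 6 mg/kg given to mouse and to rat. Half-life in hours derived from the plasma pharmacokinetic parameters, alongside predicted clearance and steady-state volume of distribution.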

Series [14] is described as follows: Half life in mouse at 6 mg/kg, iv. Type of series: ADME, organism-based. The arrangement: dose 6 mg/kg, route intravenous. Conditions: in vivo. In a few lines: as §3

T2 sequence (P08684 whole entry): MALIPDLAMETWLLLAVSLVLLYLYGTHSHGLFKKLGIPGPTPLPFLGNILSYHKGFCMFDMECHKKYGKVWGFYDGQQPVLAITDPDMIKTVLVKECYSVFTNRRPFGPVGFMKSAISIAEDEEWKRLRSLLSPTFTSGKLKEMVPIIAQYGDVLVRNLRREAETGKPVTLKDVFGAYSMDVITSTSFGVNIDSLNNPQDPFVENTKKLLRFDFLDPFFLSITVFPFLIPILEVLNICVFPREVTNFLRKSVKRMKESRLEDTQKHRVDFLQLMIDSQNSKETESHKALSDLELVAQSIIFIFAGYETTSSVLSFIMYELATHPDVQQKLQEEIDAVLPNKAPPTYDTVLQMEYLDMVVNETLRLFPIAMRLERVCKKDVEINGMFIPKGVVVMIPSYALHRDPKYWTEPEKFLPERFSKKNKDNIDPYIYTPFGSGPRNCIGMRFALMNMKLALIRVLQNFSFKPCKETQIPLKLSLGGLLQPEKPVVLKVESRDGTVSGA
Prostaglandin E2 receptor EP2 subtype, sequence (P43116 whole entry): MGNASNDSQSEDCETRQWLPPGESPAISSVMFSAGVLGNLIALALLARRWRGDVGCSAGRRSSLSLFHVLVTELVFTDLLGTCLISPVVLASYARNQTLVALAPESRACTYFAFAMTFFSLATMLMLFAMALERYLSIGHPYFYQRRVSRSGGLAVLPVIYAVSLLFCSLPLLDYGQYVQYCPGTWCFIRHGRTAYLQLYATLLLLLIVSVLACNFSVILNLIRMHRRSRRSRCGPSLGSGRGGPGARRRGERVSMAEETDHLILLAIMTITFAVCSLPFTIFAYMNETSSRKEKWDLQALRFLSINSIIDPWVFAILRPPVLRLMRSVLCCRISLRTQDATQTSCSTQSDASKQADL
Prostacyclin receptor, sequence (P43119 whole entry): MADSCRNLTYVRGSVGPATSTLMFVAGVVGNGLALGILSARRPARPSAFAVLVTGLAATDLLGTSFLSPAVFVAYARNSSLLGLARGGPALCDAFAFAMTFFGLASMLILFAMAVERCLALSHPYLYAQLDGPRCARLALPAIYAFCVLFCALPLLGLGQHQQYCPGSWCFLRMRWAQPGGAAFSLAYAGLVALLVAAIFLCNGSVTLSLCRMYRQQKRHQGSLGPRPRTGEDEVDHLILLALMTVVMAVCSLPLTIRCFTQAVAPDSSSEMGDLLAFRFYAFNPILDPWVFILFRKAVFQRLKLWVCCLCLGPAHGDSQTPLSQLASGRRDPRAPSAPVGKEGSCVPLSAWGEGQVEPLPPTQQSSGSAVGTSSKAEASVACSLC
Cytochrome P450 2D6, sequence (P10635 whole entry): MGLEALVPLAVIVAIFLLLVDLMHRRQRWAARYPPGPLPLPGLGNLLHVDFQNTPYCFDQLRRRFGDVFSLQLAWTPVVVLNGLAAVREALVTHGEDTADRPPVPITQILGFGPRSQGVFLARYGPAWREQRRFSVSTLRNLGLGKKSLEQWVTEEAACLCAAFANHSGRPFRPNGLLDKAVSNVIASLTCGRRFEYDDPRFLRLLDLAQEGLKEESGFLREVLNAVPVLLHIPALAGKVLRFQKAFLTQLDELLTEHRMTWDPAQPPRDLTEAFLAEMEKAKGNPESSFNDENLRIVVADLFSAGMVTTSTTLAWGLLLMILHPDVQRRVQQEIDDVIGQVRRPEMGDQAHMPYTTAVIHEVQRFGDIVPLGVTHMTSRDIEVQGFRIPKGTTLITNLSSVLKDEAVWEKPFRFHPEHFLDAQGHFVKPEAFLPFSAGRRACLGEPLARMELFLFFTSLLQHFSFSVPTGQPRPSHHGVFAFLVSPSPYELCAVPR
Prostaglandin F2-alpha receptor, sequence (P43088 whole entry): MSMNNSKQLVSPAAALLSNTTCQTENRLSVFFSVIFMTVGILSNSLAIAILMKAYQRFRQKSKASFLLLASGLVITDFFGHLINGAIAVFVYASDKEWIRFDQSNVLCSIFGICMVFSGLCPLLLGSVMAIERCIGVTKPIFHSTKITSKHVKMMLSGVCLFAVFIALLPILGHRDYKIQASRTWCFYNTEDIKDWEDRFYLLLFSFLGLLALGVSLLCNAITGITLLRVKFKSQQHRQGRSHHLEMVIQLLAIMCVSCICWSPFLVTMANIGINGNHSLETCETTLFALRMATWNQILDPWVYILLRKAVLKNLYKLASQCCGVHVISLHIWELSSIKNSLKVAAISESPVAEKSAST
Prostaglandin E2 receptor EP4 subtype, sequence (P35408 whole entry): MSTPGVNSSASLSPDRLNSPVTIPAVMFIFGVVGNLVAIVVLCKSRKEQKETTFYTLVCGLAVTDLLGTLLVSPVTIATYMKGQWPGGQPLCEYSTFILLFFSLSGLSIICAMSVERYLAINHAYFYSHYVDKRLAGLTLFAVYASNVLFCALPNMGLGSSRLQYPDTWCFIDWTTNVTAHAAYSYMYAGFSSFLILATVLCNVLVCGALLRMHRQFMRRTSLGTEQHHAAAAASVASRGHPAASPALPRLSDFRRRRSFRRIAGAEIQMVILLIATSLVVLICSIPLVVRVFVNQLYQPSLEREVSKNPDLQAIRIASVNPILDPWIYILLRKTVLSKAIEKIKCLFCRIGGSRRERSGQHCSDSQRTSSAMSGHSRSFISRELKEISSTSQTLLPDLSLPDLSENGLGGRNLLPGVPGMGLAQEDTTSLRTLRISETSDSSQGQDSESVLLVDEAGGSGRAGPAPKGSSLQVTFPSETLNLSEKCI
Cytochrome P450 2C9, sequence (P11712 whole entry): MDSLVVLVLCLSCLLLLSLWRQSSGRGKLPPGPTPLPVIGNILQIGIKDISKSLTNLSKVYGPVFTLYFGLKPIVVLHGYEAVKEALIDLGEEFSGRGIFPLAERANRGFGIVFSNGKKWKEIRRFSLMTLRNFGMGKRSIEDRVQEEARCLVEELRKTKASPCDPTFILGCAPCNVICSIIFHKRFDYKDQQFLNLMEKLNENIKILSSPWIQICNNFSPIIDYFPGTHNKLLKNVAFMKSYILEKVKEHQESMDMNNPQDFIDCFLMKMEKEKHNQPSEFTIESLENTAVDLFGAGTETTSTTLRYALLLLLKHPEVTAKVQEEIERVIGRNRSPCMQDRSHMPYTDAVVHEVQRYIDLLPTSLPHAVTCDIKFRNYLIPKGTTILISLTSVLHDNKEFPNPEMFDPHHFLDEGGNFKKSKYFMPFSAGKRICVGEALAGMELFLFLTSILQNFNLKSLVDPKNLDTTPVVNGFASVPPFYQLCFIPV

A word on the IC50: it is the point on the concentration scale where inhibition reaches its midpoint. As to `O=C(/C=C/c1cccc2c1N(Cc1ccc(Cl)cc1Cl)C(=O)C21OCCO1)NS(=O)(=O)c1cc(Cl)c(Cl)s1`, the values for the half-maximal inhibitory concentration (IC50) result in [1] and in series [2] were “Active” and 3.8 nM, respectively. The remaining at 0.5 h in [3] was 28.4%.
Consider `O=C(/C=C/c1cccc2c1N(Cc1ccc3ccccc3c1)C(=O)C21OCCO1)NS(=O)(=O)c1cccs1`, for which the IC50 in series [4] is 679 nM; in [2], 13 nM. The remaining at 0.5 h in series [3] came out at 37.8%.
A word on the EC50: it is the concentration giving half of the maximal effect. In the case of `O=C(/C=C/c1cccc2c1N(Cc1ccc3ccccc3c1)C(=O)C2O)NS(=O)(=O)c1cc(F)c(F)cc1F` (stereo not drawn), the “inhibition (INH)” value is “Not Active” at Cytochrome P450 2D6; “Not Active” against Cytochrome P450 3A4 [8]; “Not Active” against Cytochrome P450 1A2; “Active” against Cytochrome P450 2C9; “Active” on Cytochrome P450 3A4 [12]. For the same compound, the IC50 in [5] was greater than 20000 nM; in [4], 9.4 nM; in series [2], 0.6 nM; in series [9], 8700 nM; in [10] it was greater than 20000 nM; on Prostacyclin receptor, greater than 20000 nM. Also, the values for the remaining at 0.5 h in series [6], in series [7] and in series [11] were 73.5%, 99.7% and 95.6%, respectively. For the same compound, the EC50 in the series listed under Rattus norvegicus turned out to be 69 nM.
The half-life is the time needed for the level to fall by half in the phase considered. Lower therefore signals fast loss. `O=C(/C=C/c1cccc2c1N(Cc1ccc3ccccc3c1)C(=O)C2O)NS(=O)(=O)c1ccc(F)cc1` (stereo not drawn): the “inhibition (INH)” value was “Not Active” on Cytochrome P450 2D6; “Not Active” against Cytochrome P450 3A4 [8]; “Not Active” at Cytochrome P450 1A2; “Active” on Cytochrome P450 2C9; “Active” against Cytochrome P450 3A4 [12]. Moreover, the IC50 is greater than 20000 nM in [5]; 19.4 nM in series [4]; 0.9 nM in [2]; 15100 nM in series [9]; greater than 20000 nM in series [10]; greater than 20000 nM on Prostacyclin receptor. For the same compound, the remaining at 0.5 h is 83.4% in series [6], 103% in [7] and 97.7% in series [11]. Besides, the half-life is 1.75 h in series [13] and 2.1 h in series [14]. For the same compound, the EC50 in the series listed under Rattus norvegicus worked out at 63 nM.
With `O=C(/C=C/c1cccc2c1N(Cc1ccc3ccccc3c1)C(=O)C2O)NS(=O)(=O)c1ccc(F)c(F)c1` (stereo not drawn), the “inhibition (INH)” value against Cytochrome P450 2D6 is on record as “Not Active”; against Cytochrome P450 3A4 [8], “Not Active”; at Cytochrome P450 1A2, “Not Active”; against Cytochrome P450 2C9, “Active”; against Cytochrome P450 3A4 [12] it was “Active”. The half-maximal inhibitory concentration (IC50) in [5] is greater than 20000 nM; in series [4] it was 7.6 nM; in series [2] it was 1.6 nM; in series [9], 2300 nM; in series [10] it was greater than 20000 nM; at Prostacyclin receptor, greater than 20000 nM. Also, the values for the remaining at 0.5 h in series [6], in series [7] and in series [11] were 72.7%, 87.9% and 89.3%, respectively. Besides, in the series filed under Rattus norvegicus, the EC50 came to 87 nM.
